According to PMC2836884 (Journal of Acquired Immune Deficiency Syndromes (1999), 2009):
Read-outs that look alike come from different tables or passages of the source.

What was measured:
[1] = test system: cytochrome P450 system; conditions: cited from earlier work
[2] = in vivo, cited from earlier work
[3] = adults receiving 600 mg (approximately 8 mg/kg); Weller et al; cited from earlier work
[4] = children n = 22 (3 mo to 13 yrs), cited from earlier work
[5] = assay type: in vivo, human
In short: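 HIV-1–infected patients aged 9–18 y, Tanner-stratified; one oral-solution dose of 8 mg/kg (max 600 mg) with water, fasted from 1 h before to 2 h after. Heparinised plasma sampled at 0–8 h (10 points) and assayed by reversed-phase HPLC-UV. Per-subject 1-compartment zero-order-absorption fit by weighted least squares gave kel and CL/F; Tmax by inspection; AUC 0–8 h.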

[6] = in vivo, po; cited from earlier work
[7] = test system: HIV; conditions: 8 mg/kg twice daily with AZT or 3TC; previously untreated children; cited from earlier work
[8] = children receiving 8 mg/kg, primarily prepubescent; Jullien et al; cited from earlier work
[9] = adults, cited from earlier work
[10] = adults n = 12 (24–48 yrs), cited from earlier work

Nc1nc(NC2CC2)c2ncn([C@H]3C=C[C@@H](CO)C3)c2n1 [ABC, Abacavir]
substrate or inhibitor of the cytochrome P450 system [1]: not a substrate or inhibitor of the cytochrome P450 system | oral clearance, adjusted for body size, higher for children than adults ([2]; po): approximately 2 times | systemic exposure (AUC) in children lower than adult values [2]: approximately 50% | mean CL/F [3]: 11.5 mL/min per kg | AUC ([4]; single dose 4 mg/kg): 2800 ng·h/mL | CL/F ([4]; single dose 4 mg/kg): 27.4 mL/min per kg | Cmax ([4]; single dose 4 mg/kg): 1700 ng/mL | t½ ([4]; single dose 4 mg/kg): 0.9 h | AUC ([4]; single dose 8 mg/kg): 8100 ng·h/mL | CL/F ([4]; single dose 8 mg/kg): 18.9 mL/min per kg | Cmax ([4]; single dose 8 mg/kg): 3900 ng/mL | t½ ([4]; single dose 8 mg/kg): 1.1 h | Intersubject variation of CL/F referenced to body weight ([5]; all subjects): more than 8 fold | share of the total AUC in the period after 8 hours ([5]; all subjects, estimated): < 3% | Tmax ([5]; both, human, plasma, po, 8 mg/kg): 1 h | amount eliminated unchanged in the urine [6]: < 5% | reduction in viral load versus AZT/3TC combination [7]: larger reduction in viral load | mean CL/F [8]: 15.8 mL/min per kg | AUC ([9]; recommended dose 300 mg twice daily): 5000 to 6000 ng·h/mL | AUC ([9]; single-dose studies, 600 mg): 11000 to 16000 ng·h/mL | AUC ([10]; single dose 4 mg/kg): 6000 ng·h/mL | CL/F ([10]; single dose 4 mg/kg): 13.4 mL/min per kg | Cmax ([10]; single dose 4 mg/kg): 2900 ng/mL | t½ ([10]; single dose 4 mg/kg): 1.2 h | CL/F ([10]; single dose 8 mg/kg (600 mg)): 10.2 mL/min per kg | AUC ([10]; single dose 8 mg/kg): 15700 ng·h/mL | Cmax ([10]; single dose 8 mg/kg): 4700 ng/mL | t½ ([10]; single dose 8 mg/kg): 1.7 h
